By Kd is commonly meant the concentration at which binding is half-saturated.

Where a SMILES comes first, the peptide text is derived from it.

Experiment [1] concerns the target T1, PDZ2 (second PDZ domain, 1361-1456) from human PTP1E/PTPL1 (Homo sapiens, UniProt Q12923).
T1 sequence (Q12923 1361-1456): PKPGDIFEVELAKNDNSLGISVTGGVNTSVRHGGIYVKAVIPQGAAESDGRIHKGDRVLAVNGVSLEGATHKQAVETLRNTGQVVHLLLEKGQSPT
In words: NMR titration binding affinity of peptide to PDZ2. In a few lines:
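NMR titration of test peptide into PDZ2 expressed in E. coli BL21(DE3), 1 mM, in 150 mM NaCl, 50 mM sodium phosphate pH 6.8, 10% D2O, at 25 °C on 500/600 MHz spectrometers. Protein concentration by UV absorbance at 280 nm; Kd derived from titration.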

In experiment [2] the target is T1, PDZ2 (second PDZ domain, 1361-1456) from human PTP1E/PTPL1. In words: Fluorescence binding affinity of peptide to PDZ2.
The target of experiment [3] is T2, APC C-terminal peptide (Homo sapiens).
T2 chain: GSYLVTSV
In words: NMR titration.

Regarding `CC(C)C[C@H](NC(=O)[C@H](Cc1ccc(O)cc1)NC(=O)[C@H](CO)NC(=O)CN)C(=O)N[C@H](C(=O)N[C@H](C(=O)N[C@@H](CO)C(=O)N[C@H](C(=O)O)C(C)C)[C@@H](C)O)C(C)C` [APC] (H-GSYLVTSV-OH), in experiment [1], binding was put at a Kd of 10 µM.
`CC(=O)N[C@@H](CCC(=O)O)C(=O)N[C@@H](CC(N)=O)C(=O)N[C@@H](CCC(=O)O)C(=O)N[C@@H](CCC(N)=O)C(=O)N[C@H](C(=O)N[C@@H](CO)C(=O)N[C@@H](C)C(=O)N[C@H](C(=O)O)C(C)C)C(C)C` [RA-GEF2] (Ac-ENEQVSAV-OH): binding in experiment [2] was put at a Kd of 10 µM.

B1: PTP1E (PTPL1) PDZ2 1361-1456 (protein)
chain: PKPGDIFEVELAKNDNSLGISVTGGVNTSVRHGGIYVKAVIPQGAAESDGRIHKGDRVLAVNGVSLEGATHKQAVETLRNTGQVVHLLLEKGQSPT
In the case of B1, the affinity in experiment [3], expressed as Kd, was 10 µM.

The values are drawn from article PMC3001272 (Biochemistry, 2010).
